Experimental data taken from PubChem BioAssay AID588731 (Vanderbilt Specialized Chemistry Center, 2011).
Active and inactive are the calls of the source.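 How the source made its calls: active means compounds shifting agonist potency at least twofold either way, or pushing peak agonist response below 75% or above 125%; inactive means the rest.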

Target: Metabotropic glutamate receptor 7 (Rattus norvegicus) (UniProt P35400)
Assay: rat mGlu7 allosteric modulation, L-AP4 curve shift, profiling panel, selectivity assay for mGlu5 PAM project, thallium flux, HEK/GIRK cells (AID 588731)
Settings: L-AP4 CRC shift, at 10 µM; for Emax: measured here: L-AP4 max response with compound
Procedure, shortened: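 Assay system: HEK cells with GIRK channels expressing rat mGlu7 receptor / Also added: L-AP4 concentration-response curve / Incubation: dye load 45 min, 37 °C, agonist at 142 s / Read-out: agonist EC50 fold shift and %Emax / Dosing: single test compound concentration of 10 µM final / Technique: GIRK thallium flux fluorescence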

Sequence of Metabotropic glutamate receptor 7 (Rattus norvegicus) (P35400 whole entry, looked up): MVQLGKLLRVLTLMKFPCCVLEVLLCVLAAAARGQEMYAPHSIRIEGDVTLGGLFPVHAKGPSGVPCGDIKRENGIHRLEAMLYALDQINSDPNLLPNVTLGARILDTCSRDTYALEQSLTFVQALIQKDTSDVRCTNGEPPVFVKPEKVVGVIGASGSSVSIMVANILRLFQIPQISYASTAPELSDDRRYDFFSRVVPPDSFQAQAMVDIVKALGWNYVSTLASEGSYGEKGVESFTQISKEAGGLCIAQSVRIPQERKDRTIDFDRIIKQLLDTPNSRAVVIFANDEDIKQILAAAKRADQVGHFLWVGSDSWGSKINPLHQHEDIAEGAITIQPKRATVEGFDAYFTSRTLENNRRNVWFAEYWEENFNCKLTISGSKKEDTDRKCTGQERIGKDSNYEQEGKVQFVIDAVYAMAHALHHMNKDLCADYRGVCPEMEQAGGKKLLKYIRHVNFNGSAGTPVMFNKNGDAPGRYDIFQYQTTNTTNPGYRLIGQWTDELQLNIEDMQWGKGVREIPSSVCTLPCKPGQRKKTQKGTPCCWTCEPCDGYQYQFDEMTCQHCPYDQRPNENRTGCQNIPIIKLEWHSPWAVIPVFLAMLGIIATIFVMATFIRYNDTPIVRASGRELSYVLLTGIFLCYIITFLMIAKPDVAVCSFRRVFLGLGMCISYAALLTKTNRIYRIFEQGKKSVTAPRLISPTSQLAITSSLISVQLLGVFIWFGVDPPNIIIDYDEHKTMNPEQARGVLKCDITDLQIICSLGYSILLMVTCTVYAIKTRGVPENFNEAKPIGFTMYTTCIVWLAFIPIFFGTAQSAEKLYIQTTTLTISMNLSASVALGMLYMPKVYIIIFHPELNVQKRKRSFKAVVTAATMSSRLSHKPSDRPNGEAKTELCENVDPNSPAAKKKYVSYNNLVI

fold shift	Emax [%]	SMILES
0.77 (inactive)	92.3	CC1(NC(=O)c2ccc(C#Cc3cccc(F)c3)cn2)COC1
1.04 (inactive)	92	C[C@@H](NC(=O)c1ccc(C#Cc2cccc(F)c2)cn1)C(C)(C)O
